In ChEMBL document CHEMBL1129062, “6- and 7-substituted 2-[2'-(dimethylamino)ethyl]-1,2-dihydro-3H-dibenz[de,h] isoquinoline-1,3-diones: synthesis, nucleophilic displacements, antitumor activity, and quantitative structure-activity relationships” (J Med Chem, 1996):
Activity calls are given as the source filed them. The calls are words filed in the database; no cut-off is given here.

Legend:
WiDr [1] = test: Tested against WiDr colon (sensitive) in the sulforhodamine B assay.; format: functional, cell-based; conditions: Homo sapiens
Procedure, shortened: (§1)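 Sulforhodamine B assay. Cells plated at 50 000/well; drug added on day 2 at 10^1–10^-5 μg/mL in half-log steps from DMSO stock diluted in PBS, final DMSO ≤0.1%. After 8-day exposure at 37 °C, cells fixed with TCA at 4 °C for 1 h and stained 30 min with 0.4% SRB. Dye solubilized in 10 mM Tris and OD read at 564 nm. Six wells per concentration; IC50 averaged.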

A549 [2] = test: Tested against A549 lung carcinoma in the sulforhodamine B assay.; format: functional, cell-based; conditions: Homo sapiens; procedure, shortened: as §1
L1210 [3] = test: Compound was tested against L1210 leukemia at % increase in life span (ILS) in mice at 1.6 mg/kg dosage.; format: functional; conditions: Mus musculus
Procedure, shortened: (§2)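 Male DBA/2J mice, 10 per group, inoculated ip on day 0 with 10^6 freshly harvested leukemia cells. Compound given ip in equal doses on days 1, 5 and 9; controls received saline ip on the same days. Highest dose set 10% below the acute LD10. %ILS = 100 × (treated − control)/control, using median life span per group; value reported at highest nontoxic dose.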

[4] = Toxicity ratio determined by the quotient of IC50 values in the myocytes divided by the average value in the three tumor lines.; format: functional
Procedure, shortened: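 Ratio is the myocyte cardiotoxicity IC50 (1-h exposure, ATP/protein ratio versus untreated myocytes) divided by the mean IC50 in sensitive L1210 and the two human tumor lines, measured with continuous exposure.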

MCF7 [5] = test: Tested against […] breast carcinoma (mitoxantrone resistant)cell line in the sulforhodamine B assay.; format: functional, cell-based; conditions: Homo sapiens; procedure, shortened: as §1
[6] = An average for IC50 values in the two solid tumor cell lines and sensitive L1210 leukemia cell line.; format: functional, cell-based
MCF7 [7] = test: Tested against […] breast carcinoma (sensitive) cell line in the sulforhodamine B assay.; format: functional, cell-based; conditions: Homo sapiens; procedure, shortened: as §1
L1210 [8] = test: Inhibitory activity against sensitive L1210 cell lines; format: functional, cell-based; conditions: Mus musculus
WiDr [9] = test: Tested against WiDr colon carcinoma (resistant) in the sulforhodamine B assay.; format: functional, cell-based; conditions: Homo sapiens; procedure, shortened: as §1
Rattus norvegicus [10] = organism: Rattus norvegicus; test: Cardiotoxicity by a neonatal rat heart myocyte assay; format: toxicity
Procedure, shortened: (§3)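 Neonatal rat heart myocytes exposed to drug for 1 h. Read-out is the ATP/protein ratio relative to untreated control myocytes. IC50 is the 1-h concentration that reduces this ratio to 50% of control.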

MCF7 [11] = test: Tested against […] breast carcinoma (doxorubicin resistant) cell line in the sulforhodamine B assay.; format: functional, cell-based; conditions: Homo sapiens; procedure, shortened: as §1
P388 [12] = test: Compound was tested against P388 leukemia at % increase in life span (ILS) in mice at 1.6 mg/kg dosage.; format: functional; conditions: Mus musculus; procedure, shortened: as §2
B16 [13] = test: Compound was tested against sc B16 melanoma at % tumor growth inhibition(TGI) in mice at 3.2 mg/kg dosage.; format: functional; conditions: Mus musculus, route subcutaneous, read-out: TGI
Tumor cell line = test: An average for IC50 values in the two solid tumor cell lines.; format: functional, cell-based
A549 [14] = test: Compound was tested against A549 lung carcinoma cell line in the sulforhodamine B assay.; format: functional, cell-based; conditions: Homo sapiens; procedure, shortened: as §1
WiDr [15] = test: Compound tested against WiDr colon carcinoma (resistant)cell line in the sulforhodamine B assay.; format: functional, cell-based; conditions: Homo sapiens; procedure, shortened: as §1
OVCAR-3 = test: Inhibitory activity against OVCAR-3 cell line; format: functional, cell-based; conditions: Homo sapiens
UACC-375 = test: Inhibitory activity against […] cell line; format: functional, cell-based; conditions: Homo sapiens
L1210 [16] = test: Inhibitory activity against resistant murine leukemia L1210 cell lines.; format: functional, cell-based; conditions: Mus musculus
WiDr [17] = test: Compound was tested against WiDr colon (sensitive) cell line in the sulforhodamine B assay.; format: functional, cell-based; conditions: Homo sapiens; procedure, shortened: as §1
WiDr [18] = test: Compound tested against WiDr colon carcinoma (resistant) in the sulforhodamine B assay.; format: functional, cell-based; conditions: Homo sapiens; procedure, shortened: as §1
A549 [19] = test: Compound tested against A549 lung carcinoma in the sulforhodamine B assay.; format: functional, cell-based; conditions: Homo sapiens; procedure, shortened: as §1
L1210 [20] = test: Compound was tested against L1210 leukemia at % increase in life span (ILS) in mice at 8 mg/kg dosage; Not active; format: functional, organism-based; parameters: dose 8 mg/kg; conditions: Mus musculus
WiDr [21] = test: Compound tested against WiDr colon (sensitive) in the sulforhodamine B assay.; format: functional, cell-based; conditions: Homo sapiens; procedure, shortened: as §1
P388 [22] = test: Compound was tested against P388 leukemia at % increase in life span (ILS) in mice at 15 mg/kg dosage.; format: functional; conditions: Mus musculus; procedure, shortened: as §2
WiDr [23] = test: Compound was tested against WiDr colon carcinoma (resistant) in the sulforhodamine B assay.; format: functional, cell-based; conditions: Homo sapiens; procedure, shortened: as §1
P388 [24] = test: Compounds was tested against P388 leukemia at % increase in life span (ILS) in mice at 4.5 mg/kg dosage.; format: functional; conditions: Mus musculus; procedure, shortened: as §2
B16 [25] = test: Compound was tested against sc B16 melanoma at % tumor growth inhibition(TGI) in mice at 4 mg/kg dosage.; format: functional; conditions: Mus musculus, route subcutaneous, read-out: TGI
L1210 [26] = test: Compound was tested against L1210 leukemia at % increase in life span (ILS) in mice at 5 mg/kg dosage.; format: functional; conditions: Mus musculus; procedure, shortened: as §2
P388 [27] = test: Compound was tested against P388 leukemia at % increase in life span (ILS) in mice at 3 mg/kg dosage.; format: functional; conditions: Mus musculus; procedure, shortened: as §2
B16 [28] = test: Compound were tested against sc B16 melanoma at % tumor growth inhibition(TGI) in mice at 3 mg/kg dosage.; format: functional; conditions: Mus musculus, route subcutaneous, read-out: TGI
P388 [29] = test: Compound was tested against P388 leukemia at % increase in life span (ILS) in mice at 15 mg/kg dosage; Not active at highest dose tested (% ILS<25); format: functional, organism-based; parameters: dose 15 mg/kg; conditions: Mus musculus
Rattus norvegicus [30] = organism: Rattus norvegicus; test: Compound was tested for Cardiotoxicity by a neonatal rat heart myocyte assay.; format: functional; procedure, shortened: as §3
[31] = system: neonatal heart myocytes (Rattus norvegicus); test: Cardio toxicity was measured.
P388 [32] = test: Compound was tested against P388 leukemia at % increase in life span (ILS) in mice at 5 mg/kg dosage.; format: functional; conditions: Mus musculus; procedure, shortened: as §2
B16 [33] = test: Compound was tested against sc B16 melanoma at % tumor growth inhibition(TGI) in mice at 6 mg/kg dosage; no palpable tumor; format: functional; conditions: Mus musculus, route subcutaneous, read-out: TGI
L1210 [34] = test: Compound was tested against L1210 leukemia at % increase in life span (ILS) in mice at 8 mg/kg dosage.; format: functional; conditions: Mus musculus; procedure, shortened: as §2
A549 [35] = test: Compound was tested against A549 lung cancer cell line in the sulforhodamine B assay.; format: functional, cell-based; conditions: Homo sapiens; procedure, shortened: as §1
WiDr [36] = test: Compound was tested against WiDr colon carcinoma (resistant)cell line in the sulforhodamine B assay.; format: functional, cell-based; conditions: Homo sapiens; procedure, shortened: as §1
P388 [37] = test: Compound was tested against P388 leukemia cell line in mice at 15 mg/kg dosage.; format: functional; conditions: Mus musculus; procedure, shortened: as §2
B16 [38] = test: Compound was tested against sc B16 melanoma cell line in mice at 15 mg/kg dosage.; format: functional; conditions: Mus musculus, route subcutaneous, read-out: TGI
L1210 [39] = test: Compound was tested against L1210 leukemia cell line in mice at 15 mg/kg dosage.; format: functional; conditions: Mus musculus; procedure, shortened: as §2

| SMILES | IC50 (WiDr [1]) [nM] | IC50 (A549 [2]) [nM] | Toxicity ratio [4] | IC50 (MCF7 [5]) [nM] | IC50 [6] [nM] | IC50 (MCF7 [7]) [nM] | IC50 (L1210 [8]) [nM] | IC50 (WiDr [9]) [nM] | IC50 (Rattus norvegicus [10]) [nM] | IC50 (MCF7 [11]) [nM] | IC50 (Tumor cell line) [nM] | IC50 (OVCAR-3) [nM] | IC50 (UACC-375) [nM] | IC50 (L1210 [16]) [nM] | other results |
| --- | --- | --- | --- | --- | --- | --- | --- | --- | --- | --- | --- | --- | --- | --- | --- |
| O=C1c2c(O)ccc(O)c2C(=O)c2c(NCCNCCO)ccc(NCCNCCO)c21 [MITOXANTRONE] | 8.1 | 3.1 | 368 | 41 | 21 | 8.7 | 9.7 | 488 | 7740 | 72 | 27 |  |  |  | ILS at 1.6 mg/kg (L1210 [3]): 150%; ILS at 1.6 mg/kg (P388 [12]): 200%; inhibition in vivo at 3.2 mg/kg (B16 [13]): 130% |
| CN(C)CCN1C(=O)c2ccc(I)c3cc4ccccc4c(c23)C1=O |  |  | 105 | 10 | 416 | 11 | 416 |  | 43700 | 30 | 416 | 416 | 416 | 416 | IC50 (A549 [14]): 10 nM; IC50 (WiDr [15]): 620 nM; IC50 (WiDr [17]): 65 nM |
| CN(C)CCOc1ccc2c3c(c4ccccc4cc13)C(=O)N(CCN(C)C)C2=O |  |  | 262 | 3.9 | 21 | 3.9 | 0.2 |  | 5440 | 8.9 | 31 | 31 | 31 | 1.3 | IC50 (WiDr [18]): 10 nM; IC50 (A549 [19]): 0.58 nM; ILS (L1210 [20]): inactive; IC50 (WiDr [21]): 2.4 nM |
| CN(C)CCN1C(=O)c2cccc3cc(N)cc(c23)C1=O [AMONAFIDE] |  |  | 30 |  | 1610 |  |  |  | 48400 |  | 2110 |  |  |  | ILS at 15 mg/kg (P388 [22]): 88% |
| COc1cccc2c1C(=O)c1c(O)c3c(c(O)c1C2=O)C[C@@](O)(C(=O)CO)C[C@@H]3O[C@H]1C[C@H](N)[C@H](O)[C@H](C)O1 [DOXORUBICIN] | 53 |  |  |  | 61 |  |  |  | 10200 |  | 74 |  |  |  | IC50 (WiDr [23]): 130 nM; ILS at 4.5 mg/kg (P388 [24]): 113%; inhibition in vivo at 4 mg/kg (B16 [25]): 120%; ILS at 5 mg/kg (L1210 [26]): 210% |
| CN(C)CCNc1ccc2c3c(c4ccccc4cc13)C(=O)N(CCN(C)C)C2=O | 1.7 | 0.43 | 171 | 1.9 | 25 | 1 | 0.04 | 14 | 4190 | 14 | 37 | 63 | 11 | 0.04 | ILS at 3 mg/kg (P388 [27]): 44%; inhibition in vivo at 3 mg/kg (B16 [28]): 66% |
| Cc1ccc2c3c(c4ccccc4cc13)C(=O)N(CCN(C)C)C2=O |  |  | 8.1 |  |  |  | 6.8 |  |  |  | 179 | 217 | 141 | 27 | ILS (P388 [29]): inactive; IC50 (Rattus norvegicus [30]): 989 nM; IC50 [31]: 989 nM |
| CCOc1ccc2c3c(c4ccccc4cc13)C(=O)N(CCN(C)C)C2=O | 17 | 2.9 | 192 | 14 | 9.3 | 11 | 8 | 63 | 1780 | 18 | 10 | 0.8 | 19 | 6.7 | ILS at 5 mg/kg (P388 [32]): 55%; inhibition in vivo at 6 mg/kg (B16 [33]): > 100%; ILS at 8 mg/kg (L1210 [34]): 100% |
| CN(C)CCN1C(=O)c2cccc3cc4ccccc4c(c23)C1=O [AZONAFIDE] |  |  | 44 | 20 | 45 | 18 | 7 |  | 1980 | 70 | 64 |  |  |  | IC50 (A549 [35]): 10 nM; IC50 (WiDr [36]): 94 nM; ILS at 15 mg/kg (P388 [37]): 79%; inhibition in vivo at 15 mg/kg (B16 [38]): 74%; IC50 (WiDr [17]): 13 nM; ILS at 15 mg/kg (L1210 [39]): 72% |
